Calls of active or inactive are those of the source. No cut-off for these calls is given here. Non-standard residues stand in square brackets, D forms with d. Residues, ends and D or L forms follow the SMILES beside them. Sar = CNCC(=O)O
How the values were obtained:
Rattus norvegicus [1] = test: In vivo agonist activity at angiotensin 2 receptor in ganglion-blocked vagotomized rat assessed as pressor activity administered as single bolus dose relative to angiotensin-2; assay type: functional
Procedure, shortened: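 Vagotomized, ganglion-blocked rats; analogue given as a single injection and pressor response expressed as percent of angiotensin II ([Asp1,Ile5]angiotensin II = 100).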

Rattus norvegicus [2] = test: In vivo agonist activity at angiotensin 2 receptor in ganglion-blocked vagotomized rat assessed as rise in blood pressure at 250 ng/kg/min compound infused for 3 mins; assay type: functional
Rattus norvegicus [3] = test: In vivo agonist activity at angiotensin 2 receptor in ganglion-blocked vagotomized rat assessed as rise in blood pressure at 250 ng/kg/min compound infused for 10 mins; assay type: functional
Rattus norvegicus [4] = test: In vivo agonist activity at angiotensin 2 receptor in ganglion-blocked vagotomized rat assessed as rise in blood pressure at 250 ng/kg/min compound infused for 30 mins; assay type: functional
Procedure, shortened: (§1)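 Vagotomized, ganglion-blocked rats given analogue by infusion (standard rate 250 ng/kg/min, some at 125 ng/kg/min); initial blood pressure rise recorded in mmHg over the 30-min infusion period.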

Rattus norvegicus [5] = test: In vivo non-competitive antagonist activity at angiotensin 2 receptor in ganglion-blocked vagotomized rat assessed as angiotensin-2 dose ratio at 250 ng/kg/min administered as an infusion; assay type: functional
Procedure, shortened: (§2)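 Vagotomized, ganglion-blocked rats infused with analogue at 125 or 250 ng/kg/min; antagonism of angiotensin II pressor response expressed as dose ratio.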

[6] = Retardation factor of the compound using n-BuOH-AcOH-water at ratio of 4:1:5 as solvent system by thin layer chromatography; assay type: physicochemical; conditions: buffer
[7] = Retardation factor of the compound using n-BuOH-AcOH-water-pyridine at ratio of 30:6:24:20 as solvent system by thin layer chromatography; assay type: physicochemical; conditions: buffer
[8] = Retardation factor of the compound using n-BuOH-pyridine-water at ratio of 10:2:5 as solvent system by thin layer chromatography; assay type: physicochemical; conditions: buffer
[9] = Retardation factor of the compound using n-BuOH-pyridine-water at ratio of 65:35:35 as solvent system by thin layer chromatography; assay type: physicochemical; conditions: buffer
[10] = Retardation factor of the compound using n-BuOH-pyridine-water at ratio of 65:35:65 as solvent system by thin layer chromatography; assay type: physicochemical; conditions: buffer
[11] = Retardation factor of the compound using n-PrOH-water at ratio of 2:1 as solvent system by thin layer chromatography; assay type: physicochemical; conditions: buffer
Oryctolagus cuniculus [12] = organism: Oryctolagus cuniculus; test: Agonist activity at angiotensin 2 receptor in rabbit aorta assessed as myotropic activity up to 1 uM/L relative to angiotensin-2; assay type: tissue-based
Procedure, shortened: (§3)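 Spirally cut isolated rabbit aortic strips; contractile (myotropic) activity of each analogue tested up to a maximum dose level of 10^-6 M/L.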

[13] = Competitive antagonist at angiotensin 2 receptor in rabbit aorta assessed as rightward shift in angiotensin-2 dose response curve for myotropic activity; assay type: tissue-based, Oryctolagus cuniculus
Oryctolagus cuniculus [14] = organism: Oryctolagus cuniculus; test: Non-competitive antagonist at angiotensin 2 receptor in rabbit aorta assessed as inhibition of angiotensin-2 induced myotropic activity at > 1 uM/L; assay type: tissue-based
Oryctolagus cuniculus [15] = organism: Oryctolagus cuniculus; test: Antagonist at angiotensin 2 receptor in rabbit aorta assessed as duration of action at 1 uM/L treated for 5 mins after angiotensin-2 challenge
Procedure, shortened: (§4)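 Spirally cut rabbit aortic strips challenged with a standard 10^-9 M/L angiotensin II dose, then incubated with 10^-6 M/L analogue for 5 min; analogue washed out of the bath and angiotensin II response retested at 5, 30, 60, 120 and 180 min.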

Oryctolagus cuniculus [16] = organism: Oryctolagus cuniculus; test: Reversal antagonistic activity at angiotensin 2 receptor in rabbit aorta assessed as inhibition of angiotensin-2 induced myotropic activity at 1 uM/L measured at 1 hr following drug wash-out; assay type: tissue-based; procedure, shortened: as §4
Rattus norvegicus [17] = test: In vivo agonist activity at angiotensin 2 receptor in ganglion-blocked vagotomized rat assessed as rise in blood pressure at 125 ng/kg/min compound infused for 3 mins; assay type: functional
Rattus norvegicus [18] = test: In vivo agonist activity at angiotensin 2 receptor in ganglion-blocked vagotomized rat assessed as rise in blood pressure at 125 ng/kg/min compound infused for 30 mins; assay type: functional; procedure, shortened: as §1
Rattus norvegicus [19] = test: In vivo non-competitive antagonist activity at angiotensin 2 receptor in ganglion-blocked vagotomized rat assessed as angiotensin-2 dose ratio at 125 ng/kg/min administered as an infusion; assay type: functional; procedure, shortened: as §2
[20] = Retardation factor of the compound using n-BuOH-AcOH-water at ratio of 4:1:1 as solvent system by thin layer chromatography; assay type: physicochemical; conditions: buffer
Felis catus [21] = organism: Felis catus; test: Agonist activity at angiotensin 2 receptor in cat adrenal cortex assessed as secretory activity relative to angiotensin-2; assay type: tissue-based
Felis catus [22] = organism: Felis catus; test: Agonist activity at angiotensin 2 receptor in cat adrenal medulla assessed as secretory activity relative to angiotensin-2; assay type: tissue-based
Oryctolagus cuniculus [23] = organism: Oryctolagus cuniculus; test: Agonist activity at angiotensin 2 receptor in rabbit aorta assessed as myotropic activity relative to angiotensin-2; assay type: tissue-based; procedure, shortened: as §3
[24] = Retardation factor of the compound using n-BuOH-AcOEt-AcOH-water at ratio of 1:1:1:1 as solvent system by thin layer chromatography; assay type: physicochemical; conditions: buffer
Rattus norvegicus [25] = test: In vivo agonist activity at angiotensin 2 receptor in ganglion-blocked vagotomized rat assessed as rise in blood pressure at 125 ng/kg/min compound infused for 10 mins; assay type: functional

| Compound | Activity (Rattus norvegicus [1]) [%] | Activity (Rattus norvegicus [2]) [mmHg] | Activity (Rattus norvegicus [3]) [mmHg] | Activity (Rattus norvegicus [4]) [mmHg] | Ratio (Rattus norvegicus [5]) | Rf [6] | Rf [7] | Rf [8] | Rf [9] | Rf [10] | Activity (Oryctolagus cuniculus [12]) [%] | pA2 [13] | inhibition (Oryctolagus cuniculus [14]) | TIME (Oryctolagus cuniculus [15]) [h] | Activity (Rattus norvegicus [17]) [mmHg] | Activity (Rattus norvegicus [18]) [mmHg] | Ratio (Rattus norvegicus [19]) | other results |
| --- | --- | --- | --- | --- | --- | --- | --- | --- | --- | --- | --- | --- | --- | --- | --- | --- | --- | --- |
| CC[C@H](C)[C@H](NC(=O)[C@H](Cc1ccc(O)cc1)NC(=O)[C@@H](NC(=O)[C@H](CCCNC(=N)N)NC(=O)C(C)(C)N)C(C)C)C(=O)N[C@@H](Cc1cnc[nH]1)C(=O)N1CCC[C@H]1C(=O)NC(C)(C)C(=O)O | 0.24 | 5.16 | 8.5 | 14.33 | 3.4 | 0.47 | 0.64 | 0.26 | 0.41 | 0.43 | 0 | 7.22 | Active | 1 |  |  |  | Rf [11]: 0.83; inhibition (Oryctolagus cuniculus [16]): Active |
| CC[C@H](C)[C@H](NC(=O)[C@H](Cc1ccc(O)cc1)NC(=O)[C@@H](NC(=O)[C@H](CCCNC(=N)N)NC(=O)CNC)C(C)C)C(=O)N[C@@H](Cc1cnc[nH]1)C(=O)N1CCC[C@H]1C(=O)N[C@H](C(=O)O)[C@@H](C)OC | 0.48 | 13.82 | 15.88 | 15.06 | 62.52 |  |  |  |  |  | 0.5 | 8.76 | Active | 2 | 5.25 | 8.75 | 11.65 |  |
| CC[C@H](C)[C@H](NC(=O)[C@H](Cc1ccc(O)cc1)NC(=O)[C@@H](NC(=O)[C@H](CCCNC(=N)N)NC(=O)CNC)C(C)C)C(=O)N[C@@H](Cc1cnc[nH]1)C(=O)N1CCC[C@H]1C(=O)NC(C)(C)C(=O)O | 0.52 | 11 | 13.16 | 16.6 | 19.76 | 0.46 | 0.62 |  | 0.26 | 0.22 | 0 | 8.7 | Active | 2 |  |  |  | Rf [20]: 0.5 |
| CC[C@H](C)[C@H](NC(=O)[C@H](Cc1ccc(O)cc1)NC(=O)[C@@H](NC(=O)[C@H](CCCN=C(N)N)NC(=O)CNC)C(C)C)C(=O)N[C@@H](Cc1c[nH]cn1)C(=O)N1CCC[C@H]1C(=O)N[C@H](C(=O)O)[C@@H](C)O (H-[Sar]RVYIHPT-OH) | 0.6 | 9.46 | 9.66 | 9.2 | 26.91 |  |  |  |  |  | 0.5 | 8.79 | Active | 2 |  |  |  | Activity (Felis catus [21]): 1%; Activity (Felis catus [22]): 0.1%; Activity (Oryctolagus cuniculus [23]): 0.5% |
| CC[C@H](C)[C@H](NC(=O)[C@H](Cc1ccc(O)cc1)NC(=O)[C@@H](NC(=O)CN(C)C(=O)CNC)C(C)C)C(=O)N[C@@H](Cc1c[nH]cn1)C(=O)N1CCC[C@H]1C(=O)N[C@H](C(=O)O)[C@@H](C)O (H-[Sar][Sar]VYIHPT-OH) | 0 | 3.16 | 7 | 11.66 | 1.93 | 0.46 | 0.63 | 0.24 | 0.43 |  | 0 | 8.78 | Active | 3 |  |  |  | Rf [24]: 0.75; Rf [11]: 0.76 |
| CC[C@H](C)[C@H](NC(=O)[C@H](Cc1ccc(O)cc1)NC(=O)[C@@H](NC(=O)[C@H](CCCN=C(N)N)NC(=O)CNC)C(C)C)C(=O)N[C@@H](Cc1c[nH]cn1)C(=O)N1CCC[C@H]1C(=O)N[C@@H](C)C(=O)O |  | 15.11 | 16.88 | 17.44 | 7.92 |  |  |  |  |  | 0.5 | 8.61 | Active | 2 |  |  |  |  |
| CC[C@H](C)[C@H](NC(=O)[C@@H]1CCCN1C(=O)[C@H](Cc1c[nH]cn1)NC(=O)[C@@H](NC(=O)[C@H](Cc1ccc(O)cc1)NC(=O)[C@@H](NC(=O)[C@H](CCCN=C(N)N)NC(=O)CNC)C(C)C)[C@@H](C)OC)C(=O)O (H-[Sar]RVYT(Me)HPI-OH) | 1.01 | 19 | 18.83 | 18.5 | 50 | 0.35 |  | 0.08 | 0.25 | 0.25 | 0.1 | 9.5 | Active | 2 | 11 | 19.8 | 24.15 | Activity (Rattus norvegicus [25]): 16.82 mmHg |
| CNCC(=O)N[C@@H](CCCNC(=N)N)C(=O)N[C@H](C(=O)N[C@@H](Cc1ccc(O)cc1)C(=O)N[C@H](C(=O)N[C@@H](Cc1cnc[nH]1)C(=O)N1CCC[C@H]1C(=O)N[C@H](C(=O)O)[C@@H](C)OC)[C@@H](C)OC)C(C)C | 0.46 |  |  |  |  | 0.28 | 0.47 |  | 0.18 |  | 0 | 9.5 | Active | 2 | 8.33 | 14.5 | 32.73 | Activity (Rattus norvegicus [25]): 13 mmHg |
| CC[C@H](C)[C@H](NC(=O)[C@@H]1CCCN1C(=O)[C@H](Cc1c[nH]cn1)NC(=O)[C@@H](NC(=O)[C@H](Cc1ccc(O)cc1)NC(=O)[C@@H](NC(=O)[C@H](CCCN=C(N)N)NC(=O)CNC)C(C)C)[C@@H](C)CC)C(=O)O | 1 | 17.81 | 18.27 | 14.81 | 27.79 |  |  |  |  |  | 1 | 9.17 | Active | 2 |  |  |  |  |

From ChEMBL document CHEMBL3244213, “Synthesis of angiotensin II antagonists by incorporating alpha-methylalanine or O-methylthreonine residues in angiotension II analogues” (J Med Chem, 1977)
